Measurements published in article PMC3694426 (Clinical cancer research : an official journal of the …, 2013).
Entries after “also recorded” stand apart in the source; their conditions may differ.

Legend:
[1] = phase I dose escalation: DLTs, MTD and treatment-emergent adverse events; assay type: in vivo, human
[2] = tested on: transgenic pancreatic cancer models; conditions: cited from earlier work
Smo receptor = conditions: read-out: IC50, binding to the Smo receptor; stated in introduction; cited from earlier work
SCLC tumors = conditions: cited from earlier work
[3] = tested on: B837Tx medulloblastoma allograft; conditions: oral administration; cited from earlier work
[4] = tested on: basal cell carcinoma (BCC); assay: antitumor activity in patients with BCC; assay type: in vivo, human
Method in brief: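 Oral test compound, once daily in 28-day cycles, given as an outpatient, preceded by a single dose 7 days before cycle 1. BCC patients were dosed at 130 or 160 mg. Evaluable meant more than one dose plus a post-baseline clinical or RECIST 1.0 assessment. Treatment continued until progression, unacceptable adverse events or withdrawal.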

Gli-1 mRNA = assay: pharmacodynamics: Gli-1 expression in skin and tumor biopsies; assay type: in vivo, human
Method in brief: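 Normal skin was biopsied before treatment and 3 weeks into cycle 1 of once-daily oral dosing. RNA was extracted and Gli-1 mRNA measured by RT-PCR. In the biopsy cohort, accessible tumours were sampled at the same time points (baseline cycle 1 day −7; cycle 1 day 22). Gli-1 IHC scored stromal versus epithelial nuclear staining.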

[5] = 28 evaluable vismodegib-naïve BCC patients

CC1=C2C[C@H]3[C@@H](CC[C@@H]4C[C@H](NS(C)(=O)=O)CC[C@@]43C)[C@@H]2CC[C@@]2(C1)O[C@@H]1C[C@H](C)CN[C@H]1[C@H]2C [IPI-926]
≥grade 2 toxicities ([1]; 20, 30, 40, 60 and 90 mg, 1-patient cohorts): no ≥grade 2 toxicities were documented
deaths while on study ([1]; 94 patients): No patients died while on study
ALT elevation (lab), treatment-emergent adverse event ([1]; <130 mg (n = 5), Grade 1–2): 1 (20) n (%)
AST elevation (lab), treatment-emergent adverse event ([1]; <130 mg (n = 5), Grade 1–2): 1 (20) n (%)
Alopecia, treatment-emergent adverse event ([1]; <130 mg (n = 5), Grade 1–2): 1 (20) n (%)
Decreased appetite, treatment-emergent adverse event ([1]; <130 mg (n = 5), Grade 1–2): 0 (0) n (%)
Diarrhea, treatment-emergent adverse event ([1]; <130 mg (n = 5), Grade 1–2): 0 (0) n (%)
Dysgeusia, treatment-emergent adverse event ([1]; <130 mg (n = 5), Grade 1–2): 1 (20) n (%)
Fatigue, treatment-emergent adverse event ([1]; <130 mg (n = 5), Grade 1–2): 2 (40) n (%)
Hemoglobin (lab), treatment-emergent adverse event ([1]; <130 mg (n = 5), Grade 1–2): 3 (60) n (%)
Muscle spasms, treatment-emergent adverse event ([1]; <130 mg (n = 5), Grade 1–2): 2 (40) n (%)
Nausea, treatment-emergent adverse event ([1]; <130 mg (n = 5), Grade 1–2): 1 (20) n (%)
Thrombocytopenia (lab), treatment-emergent adverse event ([1]; <130 mg (n = 5), Grade 1–2): 0 (0) n (%)
Vomiting, treatment-emergent adverse event ([1]; <130 mg (n = 5), Grade 1–2): 0 (0) n (%)
ALT elevation (lab), treatment-emergent adverse event ([1]; <130 mg (n = 5), Grade ≥3): 0 (0) n (%)
AST elevation (lab), treatment-emergent adverse event ([1]; <130 mg (n = 5), Grade ≥3): 0 (0) n (%)
Alopecia, treatment-emergent adverse event ([1]; <130 mg (n = 5), Grade ≥3): 0 (0) n (%)
Decreased appetite, treatment-emergent adverse event ([1]; <130 mg (n = 5), Grade ≥3): 0 (0) n (%)
Diarrhea, treatment-emergent adverse event ([1]; <130 mg (n = 5), Grade ≥3): 0 (0) n (%)
Dysgeusia, treatment-emergent adverse event ([1]; <130 mg (n = 5), Grade ≥3): 0 (0) n (%)
Fatigue, treatment-emergent adverse event ([1]; <130 mg (n = 5), Grade ≥3): 0 (0) n (%)
Hemoglobin (lab), treatment-emergent adverse event ([1]; <130 mg (n = 5), Grade ≥3): 0 (0) n (%)
Muscle spasms, treatment-emergent adverse event ([1]; <130 mg (n = 5), Grade ≥3): 0 (0) n (%)
Nausea, treatment-emergent adverse event ([1]; <130 mg (n = 5), Grade ≥3): 0 (0) n (%)
Thrombocytopenia (lab), treatment-emergent adverse event ([1]; <130 mg (n = 5), Grade ≥3): 0 (0) n (%)
Vomiting, treatment-emergent adverse event ([1]; <130 mg (n = 5), Grade ≥3): 0 (0) n (%)
ALT elevation (lab), treatment-emergent adverse event ([1]; >160 mg (n = 15), Grade 1–2): 11 (73) n (%)
AST elevation (lab), treatment-emergent adverse event ([1]; >160 mg (n = 15), Grade 1–2): 12 (80) n (%)
Alopecia, treatment-emergent adverse event ([1]; >160 mg (n = 15), Grade 1–2): 2 (13) n (%)
Decreased appetite, treatment-emergent adverse event ([1]; >160 mg (n = 15), Grade 1–2): 4 (27) n (%)
Diarrhea, treatment-emergent adverse event ([1]; >160 mg (n = 15), Grade 1–2): 2 (13) n (%)
Dysgeusia, treatment-emergent adverse event ([1]; >160 mg (n = 15), Grade 1–2): 1 (7) n (%)
Fatigue, treatment-emergent adverse event ([1]; >160 mg (n = 15), Grade 1–2): 6 (40) n (%)
Hemoglobin (lab), treatment-emergent adverse event ([1]; >160 mg (n = 15), Grade 1–2): 12 (80) n (%)
Muscle spasms, treatment-emergent adverse event ([1]; >160 mg (n = 15), Grade 1–2): 4 (27) n (%)
Nausea, treatment-emergent adverse event ([1]; >160 mg (n = 15), Grade 1–2): 7 (47) n (%)
Thrombocytopenia (lab), treatment-emergent adverse event ([1]; >160 mg (n = 15), Grade 1–2): 1 (7) n (%)
Vomiting, treatment-emergent adverse event ([1]; >160 mg (n = 15), Grade 1–2): 5 (33) n (%)
ALT elevation (lab), treatment-emergent adverse event ([1]; >160 mg (n = 15), Grade ≥3): 4 (27) n (%)
AST elevation (lab), treatment-emergent adverse event ([1]; >160 mg (n = 15), Grade ≥3): 3 (20) n (%)
Alopecia, treatment-emergent adverse event ([1]; >160 mg (n = 15), Grade ≥3): 0 (0) n (%)
Decreased appetite, treatment-emergent adverse event ([1]; >160 mg (n = 15), Grade ≥3): 1 (7) n (%)
Diarrhea, treatment-emergent adverse event ([1]; >160 mg (n = 15), Grade ≥3): 0 (0) n (%)
Dysgeusia, treatment-emergent adverse event ([1]; >160 mg (n = 15), Grade ≥3): 0 (0) n (%)
Fatigue, treatment-emergent adverse event ([1]; >160 mg (n = 15), Grade ≥3): 2 (13) n (%)
Hemoglobin (lab), treatment-emergent adverse event ([1]; >160 mg (n = 15), Grade ≥3): 1 (7) n (%)
Muscle spasms, treatment-emergent adverse event ([1]; >160 mg (n = 15), Grade ≥3): 0 (0) n (%)
Nausea, treatment-emergent adverse event ([1]; >160 mg (n = 15), Grade ≥3): 0 (0) n (%)
Thrombocytopenia (lab), treatment-emergent adverse event ([1]; >160 mg (n = 15), Grade ≥3): 0 (0) n (%)
Vomiting, treatment-emergent adverse event ([1]; >160 mg (n = 15), Grade ≥3): 0 (0) n (%)
recommended phase II / single-agent dose ([1]; QD, 28-day cycles): 160 mg
dose levels well tolerated ([1]; administered QD): up to 160 mg
hematologic toxicity ([1]; all dose levels): not associated with hematologic toxicity; also recorded: No significant hematologic toxicities
patients reporting alopecia ([1]; at the MTD): 22%
patients reporting muscle spasms ([1]; at the MTD): 33%
intratumoral concentration of gemcitabine [2]: enhanced intratumoral concentration of gemcitabine
IC50 (Smo receptor): 1.4 nM
regrowth of SCLC tumors following chemotherapy (SCLC tumors): delays regrowth
inhibition of HhP activity (downregulation of Gli1 mRNA) [3]: dose-dependent inhibition of HhP activity
survival of mice bearing orthotopically implanted tumors [3]: significant prolongation of survival
complete response (CR) [4, 5]: 2 patients
partial response (PR) [4, 5]: 6 patients
patients with objective response [4, 5]: Eight
patients showing a response ([4]; HhP inhibitor-naïve evaluable BCC patients, doses ≥130 mg): 8 of 28
difference in efficacy between the 130- and 160-mg dose levels ([4]; full BCC cohort (N = 39)): no apparent difference in efficacy
objective responses ([4]; nine BCC patients previously treated with vismodegib): no objective responses
patients with a decrease in Gli-1 transcript level in normal skin biopsies (Gli-1 mRNA; 48 of 65 patients, after 21 days of treatment): 74%
Gli-1 transcript reduction in stroma (LCM quantitative RT-PCR) (Gli-1 mRNA; rectal adenocarcinoma patient biopsy, cycle 1, day 22 vs baseline): about 7 fold
Gli-1 stromal staining (IHC) (Gli-1 mRNA; rectal adenocarcinoma posttreatment biopsy, cycle 1, day 22): reduced Gli-1 stromal staining
